Columns and labels:
K562 [1] = experiment: Inhibitory concentration against K562 cell line; format: functional, cell-based; settings: Homo sapiens
Summary of the method: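 MTT viability assay on exponentially growing K562 cells seeded at 3 × 10³ cells/well, grown 24 h before drug addition. After 72 h drug exposure MTT reagent added. Viability is absorbance as percent of untreated control wells. IC50 is the concentration giving 50% loss of viability. Triplicate wells, at least three separate experiments.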

K562 [2] = experiment: Ability to induce cells in S phase; format: functional, Homo sapiens; parameters: concentration or dose not given beside the values
Summary of the method: (§1)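 K562 human leukemic cells exposed continuously to test compound at 5 μM for 24 h. 10⁶ cells/mL resuspended in propidium iodide, held at 4 °C overnight, analysed by flow cytometry for DNA content. Doublets and aggregates excluded on FL2-area/FL2-width plot. Fraction of population in G0/G1, S and G2/M calculated.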

K562 [3] = experiment: Ability to induce cells in G0/G1 phase; format: functional, Homo sapiens; parameters: concentration or dose not given beside the values; summary of the method: as §1
K562 [4] = experiment: Ability to induce cells in G2/M phase; format: functional, Homo sapiens; parameters: concentration or dose not given beside the values; summary of the method: as §1
[5] = test system: NCI-60 human tumor cell line panel (Homo sapiens); experiment: Growth inhibitory concentration is the concentration that reduced growth of NCI-60 cell lines by 50%

Row | IC50 (K562 [1]) [µM] | SMILES | Activity (K562 [2]) [%] | Activity (K562 [3]) [%] | Activity (K562 [4]) [%] | GI50 [5] [µM]
1 | 0.8 | COc1cc(O)c2c(O)cc(-c3cccc(F)c3)nc2c1 | 30 | 9 | 60 | 14.5
2 |  | Oc1cccc2nc(-c3ccccc3)cc(O)c12 | 52 | 26 | 21 | 
3 |  | CCc1ccc(-c2cc(O)c3c(O)cc(OC)cc3n2)cc1 | 48 | 26 | 25 | 
4 |  | COc1cc(O)c2c(O)cc(-c3cccc(Br)c3)nc2c1 | 37 | 51 | 12 | 
5 |  | COc1cc(O)c2c(O)cc(-c3cccnc3)nc2c1 | 31 | 24 | 45 | 
6 |  | COc1cc(O)c2c(O)cc(-c3cccc(CCl)c3)nc2c1 | 51 | 30 | 18 | 
7 | 1.8 | COc1cc(O)c2c(O)cc(-c3ccccc3)nc2c1 | 26 | 7 | 66 | 8.7
8 |  | COc1cc(O)c2c(O)cc(Cc3ccccc3)nc2c1 | 50 | 41 | 9 | 
9 |  | COc1cc(O)c2c(O)cc(-c3cc(F)cc(F)c3)nc2c1 | 40 | 42 | 18 | 
10 |  | COc1cc(O)c2c(O)cc(-c3cccc(-c4ccccc4)c3)nc2c1 | 45 | 46 | 9 | 
11 | 3 | CC[C@]1(O)C[C@@H]2CN(CCc3c([nH]c4ccccc34)[C@@](C(=O)OC)(c3cc4c(cc3OC)N(C)[C@H]3[C@@](O)(C(=O)OC)[C@H](OC(C)=O)[C@]5(CC)C=CCN6CC[C@]43[C@@H]65)C2)C1 [VINBLASTINE] | 30 | 33 | 37 | 
12 |  | CCn1c(-c2cccc(F)c2)cc(=O)c2c(O)cc(OC)cc21 | 28 | 53 | 19 | 
13 |  | CC(=O)O[C@H]1C(=O)[C@@]2(C)[C@H]([C@H](OC(=O)c3ccccc3)[C@]3(O)C[C@H](OC(=O)[C@H](O)[C@@H](NC(=O)c4ccccc4)c4ccccc4)C(C)=C1C3(C)C)[C@]1(OC(C)=O)CO[C@@H]1C[C@@H]2O [PACLITAXEL] | 18 | 11 | 71 | 
14 |  | COc1cc2nc(-c3ccccc3)cc(O)c2c(O)c1OC | 45 | 47 | 8 | 
15 |  | COc1cc(O)c2c(O)cc(-c3cccc(OC(F)(F)F)c3)nc2c1 | 35 | 32 | 32 | 
16 |  | COc1cc(O)c2c(O)cc(-c3cccc(C(F)(F)F)c3)nc2c1 | 38 | 41 | 20 | 
17 |  | COc1cc(O)c2c(O)cc(-c3ccc(OC)c(F)c3)nc2c1 | 53 | 26 | 20 | 
18 |  | COc1cc(O)c2c(O)cc(-c3cccc(Cl)c3)nc2c1 | 35 | 33 | 32 | 
19 |  | CCn1c(-c2ccccc2)cc(=O)c2c(O)cc(OC)cc21 | 46 | 43 | 11 | 
20 |  | COc1cc2nc(-c3ccccc3)cc(O)c2c(OC)c1OC | 48 | 47 | 5 | 
21 |  | COc1cc(O)c2c(O)cc(-c3ccc(F)cc3)nc2c1 | 36 | 54 | 10 | 
22 |  | COc1cc(O)c2c(O)cc(-c3ccc(C)c(F)c3)nc2c1 | 54 | 28 | 18 | 
23 |  | COc1cccc(-c2cc(O)c3c(O)cc(OC)cc3n2)c1 | 41 | 28 | 31 | 9.7
24 |  | COc1cc(O)c2c(O)cc(-c3ccc(F)c(F)c3)nc2c1 | 69 | 22 | 9 | 
25 | 1.5 | COc1cc(O)c2c(O)cc(-c3ccccc3F)nc2c1 | 37 | 23 | 41 | 9.9
26 |  | Oc1cccc2nc(-c3cccc(F)c3)cc(O)c12 | 33 | 17 | 49 | 
27 |  | COc1cc(O)c2c(O)cc(-c3cccc(I)c3)nc2c1 | 50 | 44 | 6 | 
